Laboratory results from ChEMBL document CHEMBL1150393, “Evaluation of radiolabeled (hetero)aromatic analogues of N-(2-diethylaminoethyl)-4-iodobenzamide for imaging and targeted radionuclide therapy of melanoma” (J Med Chem, 2008).

Legend:
[1] = Binding affinity to melanin in phosphate buffer solution; design: concentration or dose not given beside the values; conditions: tested as the 125I-labelled form
[2] = Binding affinity to melanin in water; design: concentration or dose not given beside the values; conditions: tested as the 125I-labelled form
Liver [3] = assay: Biodistribution in liver of C57BL/6 mouse bearing mouse B16-F0 cells at 0.74 to 0.92 MBq, iv after 3 hrs; type: ADME, organism-based; conditions: in vivo
In short: (§1)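 Male C57BL6 mice with s.c. left-flank B16-F0 melanoma (5 × 10⁵ cells in PBS). Two mice per time point frozen in liquid nitrogen after CO₂ sacrifice. Eight 40 µm whole-body cryosections per mouse read by multiwire proportional counter. cpm/mm² converted to kBq/g and expressed as %ID/g.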

[4] = Biodistribution in intestinal content of C57BL/6 mouse bearing mouse B16-F0 cells at 0.74 to 0.92 MBq, iv after 1 hr; type: ADME, organism-based; conditions: in vivo; in short: as §1
Liver [5] = assay: Biodistribution in liver of C57BL/6 mouse bearing mouse B16-F0 cells at 0.74 to 0.92 MBq, iv after 1 hr; type: ADME, organism-based; conditions: in vivo; in short: as §1
[6] = Ratio of drug level in tumor to liver of C57BL/6 mouse bearing mouse B16-F0 cells at 0.74 to 0.92 MBq, iv after 1 hr; type: ADME, organism-based; conditions: in vivo
In short: (§2)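 Tumour and organ radioactive concentrations came from whole-body cryosection counting (40 µm slices, eight per mouse, two mice per time) after tail-vein injection of the [¹²⁵I]-labelled compound (0.1 µmol) into male C57BL6 mice bearing s.c. B16-F0 melanoma. Each value is the ratio of the tumour concentration to the organ concentration.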

Kidney = assay: Biodistribution in kidney of C57BL/6 mouse bearing mouse B16-F0 cells at 0.74 to 0.92 MBq, iv after 1 hr; type: ADME, organism-based; conditions: in vivo; in short: as §1
[7] = Partition coefficient, log P in phosphate buffer solution at pH 7.4; type: physicochemical
In short: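 Shake-flask partition: 50 µM [¹²⁵I]-labelled compound in phosphate buffer pH 7.4 was mixed with 2 mL n-octanol. Each phase was γ-counted, P was taken as the octanol/buffer activity ratio, and log P was reported.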

Thyroid gland [8] = assay: Biodistribution in thyroid of C57BL/6 mouse bearing mouse B16-F0 cells at 0.74 to 0.92 MBq, iv after 3 hrs; type: ADME, organism-based; conditions: in vivo
In short: (§3)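 [¹²⁵I]-labelled compound given iv by tail vein (0.1 µmol per mouse) to male C57BL6 mice bearing s.c. B16-F0 flank tumours (5 × 10⁵ cells in PBS). Two mice per time point were killed by CO₂, frozen in liquid nitrogen and cut into 40 µm cryosections, eight slices per mouse. Slice radioactivity was read on a multiwire proportional counter, converted to kBq/g and reported as %ID/g.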

[9] = Biodistribution in Stomach content of C57BL/6 mouse bearing mouse B16-F0 cells at 0.74 to 0.92 MBq, iv after 1 hr; type: ADME, organism-based; conditions: in vivo; in short: as §1
Spleen = assay: Biodistribution in spleen of C57BL/6 mouse bearing mouse B16-F0 cells at 0.74 to 0.92 MBq, iv after 1 hr; type: ADME, organism-based; conditions: in vivo; in short: as §3
Thyroid gland [10] = assay: Biodistribution in thyroid of C57BL/6 mouse bearing mouse B16-F0 cells at 0.74 to 0.92 MBq, iv after 1 hr; type: ADME, organism-based; conditions: in vivo; in short: as §3
Thyroid gland [11] = assay: Biodistribution in thyroid of C57BL/6 mouse bearing mouse B16-F0 cells at 0.74 to 0.92 MBq, iv after 6 hrs; type: ADME, organism-based; conditions: in vivo; in short: as §3
[12] = Biodistribution in uvea of C57BL/6 mouse bearing mouse B16-F0 cells at 0.74 to 0.92 MBq, iv after 6 hrs; type: ADME, organism-based, Uveal tract; conditions: in vivo; in short: as §3
[13] = Biodistribution in uvea of C57BL/6 mouse bearing mouse B16-F0 cells at 0.74 to 0.92 MBq, iv after 3 hrs; type: ADME, organism-based, Uveal tract; conditions: in vivo; in short: as §3
[14] = Drug excretion in mouse B16-F0 cells bearing C57BL/6 mouse urine at 0.74 to 0.92 MBq, iv after 72 hrs; type: ADME, organism-based; conditions: in vivo
In short: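 Urine was collected from two B16-F0 tumour-bearing C57BL6 mice for up to 72 h after iv tail-vein injection of the [¹²⁵I]-labelled compound (0.1 µmol). Samples were counted to give cumulative urinary excretion as %ID.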

Muscle tissue [15] = assay: Biodistribution in muscle of C57BL/6 mouse bearing mouse B16-F0 cells at 0.74 to 0.92 MBq, iv after 1 hr; type: ADME, organism-based; conditions: in vivo; in short: as §1
Brain = assay: Biodistribution in brain of C57BL/6 mouse bearing mouse B16-F0 cells at 0.74 to 0.92 MBq, iv after 1 hr; type: ADME, organism-based; conditions: in vivo; in short: as §1
[16] = Biodistribution in tumor of C57BL/6 mouse bearing mouse B16-F0 cells at 0.74 to 0.92 MBq, iv after 1 hr; type: ADME, organism-based, Neoplasm; conditions: in vivo; in short: as §3
[17] = Biodistribution in intestinal content of C57BL/6 mouse bearing mouse B16-F0 cells at 0.74 to 0.92 MBq, iv after 6 hrs; type: ADME, organism-based; conditions: in vivo; in short: as §1
Blood = assay: Biodistribution in blood of C57BL/6 mouse bearing mouse B16-F0 cells at 0.74 to 0.92 MBq, iv after 1 hr; type: ADME, organism-based; conditions: in vivo; in short: as §1
[18] = Biodistribution in intestinal content of C57BL/6 mouse bearing mouse B16-F0 cells at 0.74 to 0.92 MBq, iv after 3 hrs; type: ADME, organism-based; conditions: in vivo; in short: as §1
[19] = Biodistribution in Stomach content of C57BL/6 mouse bearing mouse B16-F0 cells at 0.74 to 0.92 MBq, iv after 6 hrs; type: ADME, organism-based; conditions: in vivo; in short: as §1
[20] = Biodistribution in gall bladder of C57BL/6 mouse bearing mouse B16-F0 cells at 0.74 to 0.92 MBq, iv after 3 hrs; type: ADME, organism-based; conditions: in vivo; in short: as §1
Lung = assay: Biodistribution in lung of C57BL/6 mouse bearing mouse B16-F0 cells at 0.74 to 0.92 MBq, iv after 1 hr; type: ADME, organism-based; conditions: in vivo; in short: as §1
Thyroid gland [21] = assay: Biodistribution in thyroid of C57BL/6 mouse bearing mouse B16-F0 cells at 0.74 to 0.92 MBq, iv after 24 hrs; type: ADME, organism-based; conditions: in vivo; in short: as §3
[22] = Biodistribution in uvea of C57BL/6 mouse bearing mouse B16-F0 cells at 0.74 to 0.92 MBq, iv after 72 hrs; type: ADME, organism-based, Uveal tract; conditions: in vivo; in short: as §3
[23] = Ratio of drug level in tumor to brain of C57BL/6 mouse bearing mouse B16-F0 cells at 0.74 to 0.92 MBq, iv after 1 hr; type: ADME, organism-based; conditions: in vivo; in short: as §2
[24] = Biodistribution in tumor of C57BL/6 mouse bearing mouse B16-F0 cells at 0.74 to 0.92 MBq, iv after 6 hrs; type: ADME, organism-based, Neoplasm; conditions: in vivo; in short: as §3
[25] = Biodistribution in tumor of C57BL/6 mouse bearing mouse B16-F0 cells at 0.74 to 0.92 MBq, iv after 3 hrs; type: ADME, organism-based, Neoplasm; conditions: in vivo; in short: as §3
[26] = Biodistribution in uvea of C57BL/6 mouse bearing mouse B16-F0 cells at 0.74 to 0.92 MBq, iv after 24 hrs; type: ADME, organism-based, Uveal tract; conditions: in vivo; in short: as §3
[27] = Biodistribution in tumor of C57BL/6 mouse bearing mouse B16-F0 cells at 0.74 to 0.92 MBq, iv after 72 hrs; type: ADME, organism-based, Neoplasm; conditions: in vivo; in short: as §3
[28] = Biodistribution in uvea of C57BL/6 mouse bearing mouse B16-F0 cells at 0.74 to 0.92 MBq, iv after 1 hr; type: ADME, organism-based, Uveal tract; conditions: in vivo; in short: as §3
[29] = Ratio of drug level in tumor to lung of C57BL/6 mouse bearing mouse B16-F0 cells at 0.74 to 0.92 MBq, iv after 1 hr; type: ADME, organism-based; conditions: in vivo; in short: as §2
[30] = Ratio of drug level in tumor to liver of C57BL/6 mouse bearing mouse B16-F0 cells at 0.74 to 0.92 MBq, iv after 3 hrs; type: ADME, organism-based; conditions: in vivo; in short: as §2
[31] = Biodistribution in tumor of C57BL/6 mouse bearing mouse B16-F0 cells at 0.74 to 0.92 MBq, iv after 24 hrs; type: ADME, organism-based, Neoplasm; conditions: in vivo; in short: as §3
[32] = Biodistribution in Stomach content of C57BL/6 mouse bearing mouse B16-F0 cells at 0.74 to 0.92 MBq, iv after 3 hrs; type: ADME, organism-based; conditions: in vivo; in short: as §1
[33] = Biodistribution in intestinal content of C57BL/6 mouse bearing mouse B16-F0 cells at 0.74 to 0.92 MBq, iv after 24 hrs; type: ADME, organism-based; conditions: in vivo; in short: as §1
Muscle tissue [34] = assay: Biodistribution in muscle of C57BL/6 mouse bearing mouse B16-F0 cells at 0.74 to 0.92 MBq, iv after 3 hrs; type: ADME, organism-based; conditions: in vivo; in short: as §1
Pancreas = assay: Biodistribution in pancreas of C57BL/6 mouse bearing mouse B16-F0 cells at 0.74 to 0.92 MBq, iv after 1 hr; type: ADME, organism-based; conditions: in vivo; in short: as §1

SMILES: CCN(CC)CCNC(=O)c1cnc2cc(I)ccc2n1
- Activity [1]: 47.3%
- Activity [2]: 67.4%

SMILES: CCN(CC)CCNC(=O)c1ccc2cc(I)ccc2c1
- Activity [1]: 50.9%
- Activity [2]: 80.8%

SMILES: CCN(CC)CCNC(=O)c1cc2c([125I])cccc2s1.Cl
- Drug uptake (Liver [3]): 1.25 % ID/g
- Drug uptake [4]: 71.13 % ID/g
- Drug uptake (Liver [5]): 2.21 % ID/g
- Ratio [6]: 5.64
- Drug uptake (Kidney): 5.61 % ID/g
- logD [7]: 1.54
- Drug uptake (Thyroid gland [8]): 67.21 % ID/g
- Drug uptake [9]: 20 % ID/g
- Drug uptake (Spleen): 3.88 % ID/g
- Drug uptake (Thyroid gland [10]): 24.03 % ID/g
- Drug uptake (Thyroid gland [11]): 139.12 % ID/g
- Drug uptake [12]: 16.29 % ID/g
- Drug uptake [13]: 19.51 % ID/g
- Activity [14]: 52.6%
- Drug uptake (Muscle tissue [15]): 0.77 % ID/g
- Drug uptake (Brain): 0.81 % ID/g
- Drug uptake [16]: 12.5 % ID/g
- Drug uptake [17]: 37.7 % ID/g
- Drug uptake (Blood): 1.37 % ID/g
- Drug uptake [18]: 73.02 % ID/g
- Drug uptake [19]: 18.77 % ID/g
- Drug uptake [20]: 65.56 % ID/g
- Drug uptake (Lung): 3.69 % ID/g
- Drug uptake (Thyroid gland [21]): 79.82 % ID/g
- Drug uptake [22]: 9.22 % ID/g
- Ratio [23]: 15.4
- Drug uptake [24]: 8.7 % ID/g
- Drug uptake [25]: 10 % ID/g
- Drug uptake [26]: 11.06 % ID/g
- Drug uptake [27]: 1.7 % ID/g
- Drug uptake [28]: 16.09 % ID/g
- Ratio [29]: 3.38
- Ratio [30]: 7.98
- Drug uptake [31]: 7.3 % ID/g
- Drug uptake [32]: 5.93 % ID/g

SMILES: CCN(CC)CCNC(=O)c1ccc2cc(I)ccc2n1
- Activity [1]: 43.2%
- Activity [2]: 87.4%

SMILES: CCN(CC)CCNC(=O)c1cc2cc(I)ccc2[nH]1
- Activity [1]: 43.1%
- Activity [2]: 79.8%

SMILES: CCN(CC)CCNC(=O)c1c[nH]c2ccc(I)cc2c1=O
- Activity [1]: 59%
- Activity [2]: 86.7%

SMILES: CCN(CC)CCNC(=O)c1cn2cc([125I])ccc2n1.Cl.Cl
- Drug uptake [33]: 2.68 % ID/g
- Drug uptake (Liver [3]): 0.99 % ID/g
- Drug uptake [4]: 9.48 % ID/g
- Drug uptake (Liver [5]): 3.97 % ID/g
- Ratio [6]: 1.43
- Drug uptake (Kidney): 2.99 % ID/g
- logD [7]: 0.71
- Drug uptake [9]: 4.55 % ID/g
- Drug uptake (Spleen): 13.07 % ID/g
- Drug uptake [12]: 26.81 % ID/g
- Drug uptake [13]: 19.18 % ID/g
- Activity [14]: 36.8%
- Drug uptake (Muscle tissue [15]): 0.51 % ID/g
- Drug uptake [16]: 5.7 % ID/g
- Drug uptake [17]: 56.39 % ID/g
- Drug uptake (Blood): 0.68 % ID/g
- Drug uptake [18]: 78.03 % ID/g
- Drug uptake [19]: 16.57 % ID/g
- Drug uptake (Lung): 2.42 % ID/g
- Drug uptake (Muscle tissue [34]): 0.09 % ID/g
- Drug uptake [22]: 9.55 % ID/g
- Drug uptake (Pancreas): 7.52 % ID/g
- Drug uptake [24]: 8.1 % ID/g
- Drug uptake [25]: 7.1 % ID/g
- Drug uptake [26]: 11.54 % ID/g
- Drug uptake [27]: 2.7 % ID/g
- Drug uptake [28]: 17.43 % ID/g
- Ratio [29]: 2.34
- Ratio [30]: 7.21
- Drug uptake [31]: 8 % ID/g
- Drug uptake [32]: 5.19 % ID/g

SMILES: CCN(CC)CCNC(=O)c1cn2cc(I)ccc2n1
- Activity [1]: 11.6%
- Activity [2]: 75.3%
